Assay results from ChEMBL document CHEMBL1138479, “Synthesis and antiplasmodial activity of aminoalkylamino-substituted neocryptolepine derivatives” (J Med Chem, 2009).
Activity calls are given as the source filed them. No cut-off for these calls is given here.

Columns and labels:
Nucleic Acid = test: Binding affinity to DNA assessed as intercalation after 24 hrs by DNA-methyl green assay; assay type: nucleic-acid assay
In short: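 DNA-methyl green reagent (20 mg in 100 mL 0.05 M Tris HCl pH 7.5 with 7.5 mM MgSO4, stirred 24 h at 37 °C) was added to dried compound. A620 was read at 0 and after 24 h at 25 °C. […] Cryptolepine was the positive control.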

[1] = molecular target: T1, Histidine-rich protein PFHRP-II (Plasmodium falciparum, UniProt P05227); test: (§1) Inhibition of beta-hematin formation at 5 milliequivalent after 18 hrs by microtiter plate assay; assay type: functional
T1 sequence (P05227 whole entry): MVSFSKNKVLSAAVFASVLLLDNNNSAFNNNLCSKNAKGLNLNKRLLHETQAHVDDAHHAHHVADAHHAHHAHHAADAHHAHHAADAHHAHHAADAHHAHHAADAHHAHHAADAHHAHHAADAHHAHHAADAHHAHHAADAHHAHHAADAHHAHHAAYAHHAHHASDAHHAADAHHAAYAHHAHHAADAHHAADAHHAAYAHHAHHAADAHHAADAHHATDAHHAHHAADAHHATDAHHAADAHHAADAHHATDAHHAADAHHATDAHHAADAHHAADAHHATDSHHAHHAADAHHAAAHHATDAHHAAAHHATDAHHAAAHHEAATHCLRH

Plasmodium falciparum = test: Antiplasmodial activity against chloroquine-sensitive Plasmodium falciparum Ghana in human erythrocytes after 72 hrs by Malstat assay; assay type: functional, organism-based
In short: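 P. falciparum Ghana strain grown in human erythrocytes in RPMI-1640 at 37 °C under 3% O2, 4% CO2, 93% N2. Exposure to compounds lasted 72 h. Multiplication was read by Malstat with absorbance at 655 nm, and % growth inhibition was taken against negative blanks.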

[2] = Cytotoxicity against human MRC5 SV2 cells after 72 hrs by resazurin-based fluorometric assay; assay type: cell-based; settings: MRC5, 72 h
In short: (§2)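 MRC-5 SV2 fibroblasts were kept in MEM with 20 mM L-glutamine and 5% FCS at 37 °C, 5% CO2. Cells were seeded at 10⁴/well onto prediluted compounds and incubated 72 h. Viability was read fluorimetrically after resazurin addition.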

[3] = Selectivity index, ratio of IC50 for human MRC5 SV2 cells to IC50 for chloroquine-sensitive Plasmodium falciparum Ghana; assay type: toxicity, cell-based; settings: read-out: Ratio IC50
[4] = molecular target: T1, Histidine-rich protein PFHRP-II; test: Inhibition of beta-hematin formation after 18 hrs by microtiter plate assay; assay type: functional
Plasmodium berghei [5] = test: Antiplasmodial activity as reduced parasitaemia against chloroquine-sensitive Plasmodium berghei ANKA infected Swiss mice (Mus musculus) at 50 mg/kg intraperitoneal dose 4-6 hrs post infection on day 4; assay type: functional
In short: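 Swiss mice were infected ip with 4 × 10⁸ P. berghei ANKA-infected erythrocytes. Treatment was ip at 50 mg/kg daily for five consecutive days. Parasitaemia was scored on Giemsa-stained blood smears on days 4 and 7.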

MRC5 = test: Cytotoxicity against human MRC5 cells; assay type: cell-based; in short: as §2
[6] = molecular target: T2, Histidine-rich protein PFHRP-II (Plasmodium falciparum) (UniProt P05227); test: as §1; assay type: functional
T2 sequence (whole entry): T1 sequence (P05227 whole entry)

Plasmodium berghei [7] = test: Antiplasmodial activity as reduced parasitaemia against chloroquine-sensitive Plasmodium berghei ANKA infected Swiss mice (Mus musculus) at 20 mg/kg intraperitoneal dose 4-6 hrs post infection on day 4; assay type: functional, organism-based; design: dose 20 mg/kg
In short: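 Mice infected ip with P. berghei ANKA-infected erythrocytes (4 × 10⁸) received the compound intraperitoneally. Parasitaemia was counted on Giemsa-stained blood smears on days 4 and 7.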

[8] = Toxicity in Swiss mice (Mus musculus) infected with chloroquine-sensitive Plasmodium berghei ANKA assessed as mortality at 50 mg/kg, intraperitoneally administered 4 to 6 hrs after infection for 5 consecutive days measured within 7 days of postinfection; assay type: organism-based; design: dose 50 mg/kg, route intraperitoneal; settings: in vivo, ip, read-out: Activity
In short: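 Swiss mice were infected intraperitoneally with 4 × 10⁸ erythrocytes carrying chloroquine-sensitive P. berghei ANKA. They were dosed intraperitoneally at 50 mg/kg daily for five consecutive days. Parasitaemia was read on Giemsa-stained blood smears on days 4 and 7.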

SMILES | IC50 (Nucleic Acid) [µM] | IC50 [1] | IC50 (Plasmodium falciparum) [µM] | IC50 [4] [milliequivalent] | inhibition [6] [%] | IC50 [2] [µM] | selectivity ratio [3] | Activity (Plasmodium berghei [5]) | IC50 (MRC5) [µM] | Activity (Plasmodium berghei [7]) | mortality at 7 days [8] [%]
Clc1cccc2nc3[nH]c4ccccc4c3c(Cl)c12 | > 1000 | Not Active | > 64 |  |  | > 64 |  |  |  |  | 
Cn1c2nc3ccccc3c-2c(Cl)c2c(Cl)cccc21 | > 1000 | Not Active | 39 |  |  | 34 | 0.9 |  |  |  | 
Cn1c2nc3ccccc3c-2c(Cl)c2ccccc21 [11-CHLORONEOCRYPTOLEPINE] |  |  | > 64 |  |  | 5 | < 0.08 |  |  |  | 
CCN(CC)CCCC(C)Nc1c2cc(Cl)ccc2nc2[nH]c3ccccc3c12 (stereo not given) | > 1000 |  | 0.12 | 2.3 |  | > 64 | > 533 | inactive |  |  | 
Cn1c2nc3ccccc3c-2cc2cc(Br)ccc21 | > 400 |  |  | 1.77 |  | > 32 | > 5 |  | > 32 |  | 
CN(C)CCNc1c2cc(Cl)ccc2nc2[nH]c3ccccc3c12 | > 1000 |  | 0.4 | 3.68 |  | > 64 | > 160 |  |  |  | 
Cn1c2nc3ccc(Cl)cc3c-2cc2ccccc21 | > 1000 |  | 29 | 1.23 |  | > 64 | > 2 |  |  |  | 
CCN(CC)CCCC(C)Nc1c2c3ccccc3nc-2n(C)c2cccc(Cl)c12 (stereo not given) | > 1000 |  | 0.35 |  | < 20 | 21 | 60 |  |  |  | 
Clc1ccc2nc3[nH]c4ccccc4c3c(NCCN3CCCC3)c2c1 | > 1000 |  | 3 | 5.4 |  | > 64 | > 21 |  |  |  | 
OCCN1CCN(c2c3cc(Cl)ccc3nc3[nH]c4ccccc4c23)CC1 | > 1000 |  | 2.34 | 2 |  | 2 | 0.9 |  |  |  | 
CN1CCN(c2c3cc(Cl)ccc3nc3[nH]c4ccccc4c23)CC1 | > 1000 |  | 2.46 | 2.09 |  | 3 | 1 |  |  |  | 
Clc1ccc2nc3[nH]c4ccccc4c3c(N3CCC(N4CCCCC4)CC3)c2c1 | > 1000 |  | < 0.25 | 2.2 |  | 2 | > 8 |  |  |  | 
CCN(CC)CCCC(C)Nc1c2c3ccccc3nc-2n(C)c2ccc(Cl)cc12 (stereo not given) | > 1000 |  | 0.043 |  | < 20 | 29 | 674 | 100% |  | inactive | 50

The next lines start with results.

IC50 (Nucleic Acid) [µM] | IC50 [1] | IC50 (Plasmodium falciparum) [µM] | IC50 [4] [milliequivalent] | inhibition [6] [%] | SMILES | IC50 [2] [µM] | selectivity ratio [3] | Activity (Plasmodium berghei [5]) | IC50 (MRC5) [µM] | Activity (Plasmodium berghei [7]) | mortality at 7 days [8] [%]
446 |  | 0.14 |  | < 20 | CCN(CC)CCCC(C)Nc1ccc2nc3n(C)c4ccccc4cc-3c2c1 (stereo not given) | 16 | 114 |  |  |  | 
118 | Not Active | 0.69 |  |  | Cn1c2nc3ccccc3c-2c(NCCN2CCOCC2)c2cc(Cl)ccc21 | 0.37 | 0.5 |  |  |  | 
645 | Not Active | < 0.25 |  |  | CCN1CCCC1CNc1c2c3ccccc3nc-2n(C)c2ccc(Cl)cc12 (stereo not given) | 0.4 | > 2 |  |  |  | 
248 |  | 0.13 | 5.25 |  | CCN(CC)CCCC(C)Nc1c2c3ccccc3nc-2n(C)c2cc(Cl)ccc12 (stereo not given) | 14 | 108 |  |  |  | 
186 | Not Active | < 0.25 |  |  | Cn1c2nc3ccccc3c-2c(NCCN2CCCC2)c2cc(Cl)ccc21 | < 0.25 |  |  |  |  | 
128 |  | 0.03 | 1.45 |  | CCN(CC)CCCC(C)Nc1ccc2c(c1)cc1c3ccccc3nc-1n2C (stereo not given) | 7.2 | 240 |  |  |  | 
